High-throughput results from PubChem BioAssay.
BaF3 parental: parental Ba/F3 cell viability inhibition, counter-screen for JAK2V617F inhibitor project, murine pro-B, CellTiter-Glo luminescence | CellTiter-Glo ATP luminescence | inhibition, % at 5.6 µM | 220,000 tested, 1.1% active;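 active means inhibition above a per-campaign cutoff, the mean inhibition of all tested compounds plus 3 SD, cut at about 27% in these data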
MT stabilize HCS: microtubule stabilizers in HeLa cells, primary screen, imaging, high-content imaging. AID 2205, 2009. HeLa tubulin immunostaining HCS, 24 h; share of cells brighter than vehicle mean+2SD. 200,000 tested, 0.83% active. % tubulin-high responders, % at 10 µM;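 active means plate Z-score above 3 for both tubulin-high and condensed-nucleus cell shares, with cell loss under 80%, at 10 µM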;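 further: anti alpha tubulin signal scored within the nucleus-defined area of each cell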
IEC-6 cytotox: cytotoxicity in IEC-6 intestinal epithelial cells, primary screen, cytotoxicity control for KLF5 inhibitor project, cell-based, luminescence; IEC-6 cytotoxicity, luminescence viability; inhibition, % at 5 µM; 290,000 tested, 0.78% active; AID 1825, 2009; in the data active means inhibition above about 22%
b-catenin transl: modulators of beta-catenin nuclear translocation, primary screen, imaging, HeLa cells, immunofluorescence, high-content. nuclear translocation activity, % at 5 µM. 190,000 tested, 0.3% active. AID 1665, 2009;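 active means nuclear translocation activity above 50% at 5 µM, with a well cell count of 50 or more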;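 further: per-cell ratio of nuclear to cytoplasmic median beta-catenin stain intensity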
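Signal – beta-catenin immunofluorescence imaging with DAPI · Test system – human HeLa cell line · Dosing – 5 µM primary single dose, 0.1% DMSO, 0.02–20 µM confirmation series · Measure – % activation, nuclear-to-cytoplasmic median beta-catenin signal ratio per cell · Incubation – 24 h compound exposure at 37°C, 5% CO2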
APP transl inh: inhibitors of APP translation via 5'UTR reporter, primary screen, APP 5'UTR luciferase, SH-SY5Y cells; SH-SY5Y APP 5'UTR-luciferase reporter, luminescence; inhibition, % at 2 µM; 190,000 tested, 0.82% active; AID 1285, 2008;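 active means inhibition above a set limit, derived from the sample mean plus 3 SD, cut at about 45% in these data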
Ba/F3 V617F tox: reduced viability of JAK2V617F-dependent Ba/F3 cells, primary screen, JAK2V617F inhibitor project, cell-based, Ba/F3 EpoR-JAK2V617F, luminescence; ATP luminescence; inhibition, % at 5.6 µM; 220,000 tested, 1.1% active;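 active means inhibition above the campaign mean plus 3 SD over all tested compounds, cut at about 24% in these data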;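 further: cytokine-independent growth of Ba/F3 cells driven by EpoR plus mutant JAK2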
Numbers stand for hits; n = inactive; x = no result shown. Hits are enriched below; roughly 2.2% of the tested compounds scored in any of these assays.

SMILES	BaF3 parental	MT stabilize HCS	IEC-6 cytotox	b-catenin transl	APP transl inh	Ba/F3 V617F tox
O=C(N/N=C/c1sc2ccccc2c1O)c1cccc2ccccc12	n	n	n	n	48	n
C[N+](C)(CC#Cc1ccccc1)CC(=O)c1ccccc1	n	n	n	n	n	n
Cc1ccc2oc(C(=O)N(C)CCC(O)c3ccccc3)c(C)c2c1 (centres undefined)	x	x	n	x	x	x
COc1ccc(-c2nnc(SCC(=O)Nc3sc4c(c3C#N)CCCC4)n2-c2ccccc2)cc1	n	20	n	n	n	n
O=C(O)c1cccc(-c2ccc(/C=N/n3cnc4sc5c(c4c3=O)CCCC5)o2)c1	n	x	n	n	x	n
O=C(NC1CCCN(Cc2ccccc2F)C1)c1cccs1 (centres undefined)	x	x	n	x	x	x
C=CCn1c(-c2ccc(OC)cc2)nc2ccccc21	38	n	n	n	n	42
C(=C\c1ccco1)/c1nc2ccccc2[nH]1	n	n	n	n	n	n
O=C(Oc1c(CN2CCOCC2)cc(Cl)c2cccnc12)c1ccccc1Cl	n	n	n	n	53.1	n
CC(C)C(=O)NC(=S)Nc1ccccc1C(=O)Nc1ccccc1	n	n	n	n	n	n
O=c1nc(N/N=C/C=C/c2ccccc2)cn[nH]1	n	x	n	n	x	n
Cc1ccc(NC2Sc3ccccc3NC2=O)cc1Cl (centres undefined)	n	x	n	n	x	n
O=C(CN1CCN(Cc2ccccc2)CC1)N1CCCc2c1c(=O)oc1ccc(O)cc21	n	34.6	n	n	n	n
CCN(CC)c1ccc(/C=N/NC(=O)c2cccc(S(=O)(=O)N3CCOCC3)c2)c(O)c1	n	n	n	n	60	n
O=C(COc1ccccc1Cl)N1CCN(c2ccc(F)cc2)CC1	93	n	n	x	n	n
Cc1ccc(-n2c(-c3ccc(Cl)cc3)c[n+]3c2CCC3)cc1	65.0	x	n	n	x	69.0
O=C(COc1ccc(Br)cc1)N1CCN(S(=O)(=O)/C=C/c2ccccc2)CC1	n	n	n	n	68.7	n
Nc1ccc2nc(-c3ccc(Cl)cc3)[nH]c2c1	x	n	x	x	n	x
Cc1sc2ncnc(Nc3ccccc3)c2c1C	n	n	n	n	x	n
CCOC(=O)N/N=C/c1ccc(N(CC)CC)cc1O	n	16	n	n	n	n
CCn1c(=N)n(CC(=O)C(C)(C)C)c2ccccc21	n	n	n	n	64	n
Cc1ccccc1NC1=NC(C)(C)N=C(N)N1	n	n	n	n	n	n
CN1/C(=C\C=N\NC(=O)c2ccc(O)cc2)C(C)(C)c2ccccc21	42	n	n	n	n	37
Cc1cc(C)cc(Oc2nc3ccccn3c(=O)c2/C=C(\C#N)C(=O)NC2CCS(=O)(=O)C2)c1 (centres undefined)	n	x	n	n	x	n
Cc1ccc(-n2c(-c3ccccc3)c[n+]3c2CCC3)cc1	68.0	n	n	n	n	76.8
SMILES	BaF3 parental	MT stabilize HCS	IEC-6 cytotox	b-catenin transl	APP transl inh	Ba/F3 V617F tox
O=C(N/N=C/c1sc2ccccc2c1O)c1ccccc1	n	n	n	x	53	n
COc1ccc([C@H]2C=C(C(=O)O)O[C@@H](OCCCCO)C2)cc1	x	x	x	n	x	x
O=C1NCCN/C1=C\C(=O)c1ccc(Br)cc1	n	x	n	n	x	n
Cc1ccc(-c2c[n+](Cc3ccc(Cl)c(Cl)c3)c3n2CCC3)cc1	73	n	n	n	n	78
O=C(Nc1ccccc1C(=O)NCc1cccnc1)c1ccccc1F	x	x	n	x	x	x
Cc1ccc(S(=O)(=O)N2CCN(c3nccnc3C#N)CC2)cc1	n	x	n	n	x	n
COc1ccccc1N1CCN(C(=O)c2ccc(Cl)c(S(=O)(=O)NCc3ccco3)c2)CC1	n	50	n	129	n	n
CC(=O)c1ccc(NC(=S)N(CCCN(C)C)Cc2ccccc2)cc1	n	x	n	n	x	n
CCCCCOc1ccc(Br)cc1CSC(=N)N	47	n	49	89	63	60
O=C(CCS(=O)(=O)c1ccccc1)Nc1cccc2c1C(=O)NC2=O	n	n	n	n	n	n
O=C(CN1CCN(c2ncccn2)CC1)N1CCCc2c1c(=O)oc1ccc(O)cc21	n	n	n	n	72.0	n
CCN(C(=O)c1ccc2c(SCC(=O)O)c3c(nc2c1)CCC3)c1cc(Cl)ccc1OC	x	x	n	x	x	x
C[N+]1(CC(=O)NNc2c3ccccc3nc3ccccc23)CCOCC1	29	n	n	n	n	n
O=C(CSc1cccc[n+]1[O-])Nc1c(Br)cc([N+](=O)[O-])cc1Br	n	n	n	n	n	n
O=C(N/N=C/c1ccc2c(c1)OCO2)C1COc2ccccc2O1 (centres undefined)	n	41	n	n	n	n
CN(C)S(=O)(=O)N1CCC(Oc2ccc(C(=O)NCC(C)(C)CO)cc2)CC1	n	n	n	n	n	n
CCCCC(=O)Nc1nc2ccc(C(=O)OC)cc2s1	n	25	n	n	n	n
O=c1[nH]c(/C=C/c2cccc3ccccc23)nc2ccccc12	n	n	n	n	n	n
CCN(CC)c1ccc(NC(=O)c2ccc3c(c2)c(C)c(C)n3C)cc1	n	14.0	n	x	n	n
COC(C[C@@H](O)[C@@H](C)[C@@H](O)COCc1ccccc1)OC	x	x	x	n	x	x
O=C1NCCN/C1=C\C(=O)c1ccccc1	n	n	n	x	74.1	n
CCn1c(SCC(=O)N2CC(C)OC(C)C2)nc2c([nH]c3ccccc32)c1=O (centres undefined)	x	x	n	x	x	x
O=C(/C=C/c1ccc(Cl)cc1)NC(=S)Nc1ccc(NC(=O)c2ccco2)cc1	n	n	n	n	81.3	n
CC(=O)NNC(=O)c1csc(-c2csc(C)n2)n1	n	x	n	n	x	n
COC(=O)c1cc(NS(=O)(=O)c2ccc(NC(C)=O)cc2)ccc1Cl	n	x	n	n	x	n
SMILES	BaF3 parental	MT stabilize HCS	IEC-6 cytotox	b-catenin transl	APP transl inh	Ba/F3 V617F tox
CC(C)c1cc(C(=O)Nc2cc(Br)ccc2O)no1	29.1	n	n	n	n	27.3
COc1ccc(NC(=O)CSc2ccccc2)cc1S(=O)(=O)N1CCOCC1	x	x	n	x	x	x
Nc1ccc(Br)cc1-c1nc2ccccc2[nH]c1=O	100	n	39	n	n	66
Cc1ccc(-c2nc(NC(=O)c3nn(C)cc3[N+](=O)[O-])sc2C)cc1	81	n	n	n	95	77
Cc1ccc(Cl)cc1N1CCN(C(=O)c2cn(C)c(=O)c3c2c2ccccc2n3C)CC1	n	n	n	139	n	n
Cc1cccc(N2CCN(C(=O)c3ccc4ncsc4c3)CC2)c1C	54	43	36	150	80	60
O=Cc1ccc(Oc2cnccn2)cc1	n	n	n	n	76	n
CCN(CC)S(=O)(=O)c1cccc(C(=O)N/N=C/c2cccc(O)c2O)c1	n	n	n	x	50	n
CC(C)c1cc(C(=O)Nc2cc(Cl)ccc2O)no1	37.2	n	n	n	n	n
